Source: ChEMBL document CHEMBL1123801, “Synthesis and antifungal activity of new 1-vinylimidazoles” (1987)
Values after ≈ are worked out from the molar mass of the structure shown.

Assays:
Format in all cases: functional
Candida albicans [1] = experiment: Minimum inhibitory concentration (MIC) against Candida albicans
How it was run: (§1)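 Broth microdilution in Sabouraud's glucose broth. Final inocula 1×10^5 cells/mL for the yeast (C. albicans) and 1×10^5 conidia/mL for the mold (A. fumigatus) and the dermatophyte (T. asteroides). MIC read as the fungistatic end point. Lowest value of duplicated experiments.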

Candida albicans [2] = experiment: Inhibition of pseudomycelium formation of Candida albicans.; conditions: read-out: MEC
How it was run: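 C. albicans KE-2 (clinical isolate), final inoculum 1×10^6 yeast cells/mL in EMEM with 20% calf serum. Compounds serially diluted by the microtiter dilution system used for MICs. After incubation, wells Giemsa-stained (5% in phosphate buffer) and examined microscopically. MEC (μg/mL) = lowest concentration preventing typical pseudomycelium formation. Lowest value of duplicated experiments.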

Trichophyton benhamiae = experiment: Minimum inhibitory concentration against Trichophyton asteroides; how it was run: as §1
Aspergillus fumigatus = experiment: Minimum inhibitory concentration (MIC) against Aspergillus fumigatus; how it was run: as §1

Row | SMILES | MIC (Candida albicans [1]) [µg/mL] | MIC (Trichophyton benhamiae) [µg/mL] | MIC (Aspergillus fumigatus) [µg/mL] | minimal effective concentration (Candida albicans [2]) [µg/mL]
1 | CC(C)COc1ccccc1/C(=C/CN(C)C)n1ccnc1 | > 100 | > 100 | > 100 | 5
2 | C=C(c1ccccc1OC(C)c1cccc(Cl)c1)n1ccnc1 (stereo not drawn) | 6.2 (≈ 19.1 µM) | 0.4 (≈ 1.23 µM) | 12.5 (≈ 38.5 µM) | –
3 | CC(C)=C(c1cc(Cl)ccc1OCc1ccc(Cl)c(Cl)c1)n1ccnc1 | 12.5 (≈ 30.7 µM) | 3.1 (≈ 7.6 µM) | 6.2 (≈ 15.2 µM) | –
4 | CC(C)=C(c1ccccc1OCCCOc1ccccc1)n1ccnc1 | 25 (≈ 71.7 µM) | 3.1 (≈ 8.9 µM) | 6.2 (≈ 17.8 µM) | –
5 | CCC=C(c1cc(Cl)ccc1OCc1ccc(Cl)cc1Cl)n1ccnc1 | 12.5 (≈ 30.7 µM) | 0.2 (≈ 0.491 µM) | 0.8 (≈ 1.96 µM) | –
6 | C=C(c1cc(Cl)cc(Cl)c1OCc1ccsc1)n1ccnc1 | > 100 | 6.2 (≈ 17.7 µM) | 100 (≈ 285 µM) | –
7 | C=C(c1ccccc1OCc1ccccc1Cl)n1ccnc1 | 6.2 (≈ 19.9 µM) | 0.1 (≈ 0.322 µM) | 0.8 (≈ 2.57 µM) | –
8 | C=C(c1ccccc1OC(C)c1ccc(Cl)cc1)n1ccnc1 (stereo not drawn) | 3.1 (≈ 9.54 µM) | 0.1 (≈ 0.308 µM) | 6.2 (≈ 19.1 µM) | –
9 | C=C(c1ccccc1NCc1ccc(Cl)cc1)n1ccnc1 | > 100 | > 100 | > 100 | –
10 | C=C(c1ccccc1OC(C)c1ccccc1)n1ccnc1 (stereo not drawn) | 25 (≈ 86.1 µM) | 0.1 (≈ 0.344 µM) | 6.2 (≈ 21.4 µM) | –
11 | CC(C)=C(c1cc(Cl)ccc1OCCCOc1ccc(Cl)cc1)n1ccnc1 | > 100 | 3.1 (≈ 7.43 µM) | > 100 | –
12 | C=C(c1cc(Cl)cc(Cl)c1OCc1ccccc1)n1ccnc1 | > 100 | 3.1 (≈ 8.98 µM) | > 100 | –
13 | CC=C(c1cc(Cl)ccc1OCc1ccc(Cl)cc1Cl)n1ccnc1 | 12.5 (≈ 31.7 µM) | 1.6 (≈ 4.06 µM) | 0.4 (≈ 1.02 µM) | –
14 | C=C(c1ccccc1OCc1ccc([N+](=O)[O-])cc1)n1ccnc1 | 12.5 (≈ 38.9 µM) | 0.1 (≈ 0.311 µM) | 6.2 (≈ 19.3 µM) | –
15 | C=C(c1ccccc1OCCOc1ccccc1)n1ccnc1 | 50 (≈ 163 µM) | 0.1 (≈ 0.326 µM) | 12.5 (≈ 40.8 µM) | –
16 | CC=C(c1ccccc1OCc1ccc(Cl)cc1Cl)n1ccnc1 | 12.5 (≈ 34.8 µM) | 6.2 (≈ 17.3 µM) | 0.1 (≈ 0.278 µM) | –
17 | C=C(c1ccccc1OCc1ccc(C)cc1)n1ccnc1 | 3.1 (≈ 10.7 µM) | 0.1 (≈ 0.344 µM) | 3.1 (≈ 10.7 µM) | –
18 | CC(C)=C(c1ccccc1OCc1ccccc1)n1ccnc1 | 25 (≈ 82.1 µM) | 1.6 (≈ 5.26 µM) | 12.5 (≈ 41.1 µM) | –
19 | C=C(c1ccccc1OC(CC)c1ccccc1)n1ccnc1 (stereo not drawn) | 6.2 (≈ 20.4 µM) | 0.1 (≈ 0.329 µM) | 3.1 (≈ 10.2 µM) | –
20 | CC(C)=C(c1ccccc1OCc1ccc(C)cc1)n1ccnc1 | 25 (≈ 78.5 µM) | 3.1 (≈ 9.74 µM) | 6.2 (≈ 19.5 µM) | –
21 | C=C(c1ccccc1OC(C)c1ccc(OC)cc1)n1ccnc1 (stereo not drawn) | 12.5 (≈ 39 µM) | 0.4 (≈ 1.25 µM) | 12.5 (≈ 39 µM) | –
22 | CCC=C(c1cc(Cl)ccc1OCc1ccc(Cl)cc1)n1ccnc1 | 6.2 (≈ 16.6 µM) | 0.4 (≈ 1.07 µM) | 0.8 (≈ 2.14 µM) | –
23 | C=C(c1c(Cl)ccc(Cl)c1OCc1ccc(Cl)cc1)n1ccnc1 | > 100 | 12.5 (≈ 32.9 µM) | > 100 | –
24 | C=C(c1ccccc1OCc1ccsc1)n1ccnc1 | 50 (≈ 177 µM) | 0.1 (≈ 0.354 µM) | 3.1 (≈ 11 µM) | –

The next lines start with results.

Row | MIC (Candida albicans [1]) [µg/mL] | MIC (Trichophyton benhamiae) [µg/mL] | MIC (Aspergillus fumigatus) [µg/mL] | SMILES | minimal effective concentration (Candida albicans [2]) [µg/mL]
25 | 25 (≈ 67.8 µM) | 0.1 (≈ 0.271 µM) | 6.2 (≈ 16.8 µM) | C=C(c1cc(Cl)ccc1OCc1ccc(C(=O)OC)cc1)n1ccnc1 | –
26 | 12.5 (≈ 37.8 µM) | 0.1 (≈ 0.302 µM) | 3.1 (≈ 9.37 µM) | C=C(c1cc(Cl)ccc1OC(C)c1ccsc1)n1ccnc1 (stereo not drawn) | –
27 | 25 (≈ 71.2 µM) | 0.1 (≈ 0.285 µM) | 6.2 (≈ 17.7 µM) | C=C(c1cc(Cl)ccc1OCc1ccsc1Cl)n1ccnc1 | –
28 | > 100 | 0.8 (≈ 2.74 µM) | > 100 | C=C(c1cc(Cl)ccc1OCCC(C)C)n1cncn1 | 20
29 | 100 (≈ 438 µM) | 0.1 (≈ 0.438 µM) | 1.6 (≈ 7.01 µM) | C=C(c1ccccc1OCCC)n1ccnc1 | –
30 | > 100 | 25 (≈ 107 µM) | 100 (≈ 426 µM) | C=C(c1ccc(Cl)cc1OC)n1ccnc1 | –
31 | 25 (≈ 90.3 µM) | 0.2 (≈ 0.723 µM) | 0.4 (≈ 1.45 µM) | C=C(c1cc(Cl)ccc1OCCCC)n1ccnc1 | –
32 | 50 (≈ 145 µM) | 0.1 (≈ 0.29 µM) | 1.6 (≈ 4.63 µM) | C=C(c1ccccc1OCc1ccc(Cl)cc1Cl)n1ccnc1 | –
33 | 25 (≈ 77 µM) | 0.1 (≈ 0.308 µM) | 6.3 (≈ 19.4 µM) | C=C(c1cc(Cl)ccc1OC(C)c1ccccc1)n1ccnc1 (stereo not drawn) | –
34 | 6.2 (≈ 17.3 µM) | 0.1 (≈ 0.278 µM) | 12.5 (≈ 34.8 µM) | C=C(c1cc(Cl)ccc1OC(C)c1cccc(Cl)c1)n1ccnc1 (stereo not drawn) | –
35 | 6.2 (≈ 19.1 µM) | 0.2 (≈ 0.616 µM) | 3.1 (≈ 9.54 µM) | CC=C(c1cc(Cl)ccc1OCc1ccccc1)n1ccnc1 | –
36 | 50 (≈ 148 µM) | 0.2 (≈ 0.59 µM) | 1.6 (≈ 4.72 µM) | C=C(c1cc(Cl)ccc1OCCCc1ccccc1)n1ccnc1 | –
37 | 25 (≈ 95.2 µM) | 0.1 (≈ 0.381 µM) | 0.8 (≈ 3.04 µM) | C=C(c1cc(Cl)ccc1OCCC)n1ccnc1 | –
